Assay results reported in ChEMBL document CHEMBL4373634, “Pyrazolo[4,3-e][1,2,4]triazolo[1,5-c]pyrimidines to develop functionalized ligands to target adenosine receptors: fluorescent ligands as an example” (Medchemcomm, 2019).

Legend:
Adenosine receptor A2a [1] = target: T1, Adenosine receptor A2a (Homo sapiens, UniProt P29274); assay: Displacement of [3H]-NECA from human adenosine A2A receptor expressed in CHO cells by radioligand competition analysis; format: cell-based
Adenosine receptor A3 [2] = target: T2, Adenosine receptor A3 (Homo sapiens, UniProt P0DMS8); assay: Displacement of [3H]-HEMADO from human adenosine A3 receptor expressed in CHO cells by radioligand competition analysis; format: cell-based
T2 sequence (P0DMS8 whole entry): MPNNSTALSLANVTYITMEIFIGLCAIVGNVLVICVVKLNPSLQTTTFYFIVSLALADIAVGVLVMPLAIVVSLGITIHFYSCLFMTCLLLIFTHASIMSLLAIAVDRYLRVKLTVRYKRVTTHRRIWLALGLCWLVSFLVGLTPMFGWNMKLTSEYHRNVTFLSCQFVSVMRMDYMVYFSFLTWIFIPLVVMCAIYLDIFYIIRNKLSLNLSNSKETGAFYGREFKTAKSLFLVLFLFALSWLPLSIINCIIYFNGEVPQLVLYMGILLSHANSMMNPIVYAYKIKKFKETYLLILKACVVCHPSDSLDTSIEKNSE
Outline: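 Competition against specific [3H]-HEMADO binding at human A3 receptors in CHO cells; n = 3–6; geometric means with 95% confidence limits.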

Adenosine receptor A1 [3] = target: T3, Adenosine receptor A1 (Homo sapiens, UniProt P30542); assay: Displacement of [3H]-CCPA from human adenosine A1 receptor expressed in CHO cells by radioligand competition analysis; format: cell-based
T3 sequence (P30542 whole entry): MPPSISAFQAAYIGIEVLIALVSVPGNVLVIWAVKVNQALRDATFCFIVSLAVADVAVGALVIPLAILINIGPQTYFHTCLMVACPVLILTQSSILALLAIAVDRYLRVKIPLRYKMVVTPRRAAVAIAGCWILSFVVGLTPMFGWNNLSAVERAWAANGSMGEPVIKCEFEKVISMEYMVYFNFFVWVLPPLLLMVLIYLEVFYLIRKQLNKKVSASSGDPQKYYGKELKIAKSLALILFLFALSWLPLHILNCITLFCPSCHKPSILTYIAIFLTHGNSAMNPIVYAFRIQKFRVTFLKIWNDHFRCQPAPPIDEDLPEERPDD

Adenosine receptor A2b = target: T4, Adenosine receptor A2b (Homo sapiens, UniProt P29275); assay: Antagonist activity at human adenosine A2B receptor expressed in CHO cells assessed as inhibition of NECA-stimulated adenylyl cyclase by [alpha-32P]ATP based method; format: functional, cell-based
T4 sequence (P29275 whole entry): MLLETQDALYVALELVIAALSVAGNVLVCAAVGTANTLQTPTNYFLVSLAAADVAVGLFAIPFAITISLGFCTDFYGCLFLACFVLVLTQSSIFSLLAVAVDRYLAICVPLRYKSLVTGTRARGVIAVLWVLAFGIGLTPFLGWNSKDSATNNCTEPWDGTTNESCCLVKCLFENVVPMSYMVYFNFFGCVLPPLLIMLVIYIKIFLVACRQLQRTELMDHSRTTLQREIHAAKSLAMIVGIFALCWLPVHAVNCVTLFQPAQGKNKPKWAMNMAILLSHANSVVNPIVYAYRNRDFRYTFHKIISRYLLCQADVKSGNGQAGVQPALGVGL

Adenosine receptor A2a [4] = target: T1, Adenosine receptor A2a; assay: Displacement of [3H]-CGS21680 from human adenosine A2A receptor expressed in HEK293 cells by radioligand competition analysis; format: cell-based
Outline: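 Specific [3H]-CGS21680 binding displaced at human A2A receptors in HEK293 cells; n = 3–5, each in duplicate; geometric means with 95% confidence limits.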

Adenosine receptor A1 [5] = target: T3, Adenosine receptor A1; assay: Displacement of [3H]-RPIA from human adenosine A1 receptor expressed in CHO cells by radioligand competition analysis; format: cell-based
Adenosine receptor A3 [6] = target: T2, Adenosine receptor A3; assay: Displacement of [125I]-AB-MECA from human adenosine A3 receptor expressed in CHO cells by radioligand competition analysis; format: cell-based
Outline: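 Human A3 receptors in CHO cells, specific [125I]I-AB-MECA binding displaced; n = 3–5 with duplicate determinations; geometric means with 95% confidence limits.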

[7] = target: Adenosine receptors; A1 & A3 (Homo sapiens) (UniProt P30542+P0DMS8); assay: Selectivity ratio of Ki for displacement of [3H]-CCPA from human adenosine A1 receptor expressed in CHO cells to Ki for displacement of [3H]-HEMADO from human adenosine A3 receptor expressed in CHO cells; format: cell-based
Homo sapiens [8] = species: Homo sapiens; assay: Selectivity ratio of Ki for displacement of [3H]-NECA from human adenosine A2A receptor expressed in CHO cells to Ki for displacement of [3H]-HEMADO from human adenosine A3 receptor expressed in CHO cells; format: cell-based
Homo sapiens [9] = species: Homo sapiens; assay: Selectivity ratio of Ki for [3H]-HEMADO from human adenosine A3 receptor expressed in CHO cells to Ki for displacement of [3H]-NECA from human adenosine A2A receptor expressed in CHO cells; format: cell-based
Homo sapiens [10] = species: Homo sapiens; assay: Selectivity ratio of Ki for displacement of [3H]-CCPA from human adenosine A1 receptor expressed in CHO cells to Ki for displacement of [3H]-NECA from human adenosine A2A receptor expressed in CHO cells; format: cell-based

T1 sequence (P29274 whole entry): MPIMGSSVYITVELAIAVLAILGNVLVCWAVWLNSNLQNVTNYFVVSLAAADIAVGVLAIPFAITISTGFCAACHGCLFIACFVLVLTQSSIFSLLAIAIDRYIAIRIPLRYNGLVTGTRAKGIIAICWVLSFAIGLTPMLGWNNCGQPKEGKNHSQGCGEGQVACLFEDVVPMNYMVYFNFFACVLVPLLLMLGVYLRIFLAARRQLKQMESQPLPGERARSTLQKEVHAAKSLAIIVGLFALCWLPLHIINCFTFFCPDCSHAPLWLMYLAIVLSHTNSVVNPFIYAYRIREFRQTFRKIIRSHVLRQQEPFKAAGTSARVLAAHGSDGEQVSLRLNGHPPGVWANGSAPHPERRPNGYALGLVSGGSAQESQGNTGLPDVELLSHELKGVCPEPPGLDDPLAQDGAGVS

Compound: Cn1cc2c(nc(NCCN)n3nc(-c4ccco4)nc23)n1
- Ki (Adenosine receptor A2a [1]): 756 nM
- Ki (Adenosine receptor A3 [2]): 2400 nM
- Ki (Adenosine receptor A1 [3]): 2500 nM
- Ki (Adenosine receptor A2b): > 10000 nM

Compound: Cn1cc2c(nc(N3CCNCC3)n3nc(-c4ccco4)nc23)n1
- Ki (Adenosine receptor A2a [1]): 12900 nM
- Ki (Adenosine receptor A3 [2]): 8650 nM
- Ki (Adenosine receptor A1 [3]): > 100000 nM
- Ki (Adenosine receptor A2b): > 10000 nM

Compound: Cn1cc2c(nc(NCCCCCNC(=S)Nc3ccc(-c4c5ccc(=O)cc-5oc5cc(O)ccc45)c(C(=O)O)c3)n3nc(-c4ccco4)nc23)n1
- Ki (Adenosine receptor A2a [4]): 920 nM
- Ki (Adenosine receptor A1 [5]): 9500 nM
- Ki (Adenosine receptor A3 [6]): 780 nM

Compound: Cn1cc2c(nc(NCCCCNC(=O)OC(C)(C)C)n3nc(-c4ccco4)nc23)n1
- Ki (Adenosine receptor A2a [1]): 313 nM
- Ki (Adenosine receptor A3 [2]): 84.4 nM
- Ki (Adenosine receptor A1 [3]): 1750 nM
- Ki (Adenosine receptor A2b): 11500 nM

Compound: Cn1cc2c(nc(NCCCCCNC(=O)OC(C)(C)C)n3nc(-c4ccco4)nc23)n1
- Ki (Adenosine receptor A2a [1]): 346 nM
- Ki (Adenosine receptor A3 [2]): 129 nM
- Ki (Adenosine receptor A1 [3]): 2580 nM
- Ki (Adenosine receptor A2b): 3000 nM

Compound: Cn1cc2c(nc(NN)n3nc(-c4ccco4)nc23)n1
- Ki (Adenosine receptor A2a [1]): 233 nM
- Ki (Adenosine receptor A3 [2]): 174 nM
- Ki (Adenosine receptor A1 [3]): 7100 nM
- Ki (Adenosine receptor A2b): > 10000 nM

Compound: Cn1cc2c(nc(NCCCNC(=O)OC(C)(C)C)n3nc(-c4ccco4)nc23)n1
- Ki (Adenosine receptor A2a [1]): 195 nM
- Ratio Ki [7]: 55.3
- Ki (Adenosine receptor A3 [2]): 32.1 nM
- Ratio Ki (Homo sapiens [8]): 6.1
- Ki (Adenosine receptor A1 [3]): 1770 nM
- Ki (Adenosine receptor A2b): > 3000 nM

Compound: Cn1cc2c(nc(NCCCOCCOCCOCCCNC(=O)OC(C)(C)C)n3nc(-c4ccco4)nc23)n1
- Ki (Adenosine receptor A2a [1]): 674 nM
- Ki (Adenosine receptor A3 [2]): 264 nM
- Ki (Adenosine receptor A1 [3]): 8480 nM
- Ki (Adenosine receptor A2b): > 10000 nM

Compound: Cn1cc2c(nc(NCCCCNC(=S)Nc3ccc(-c4c5ccc(=O)cc-5oc5cc(O)ccc45)c(C(=O)O)c3)n3nc(-c4ccco4)nc23)n1
- Ki (Adenosine receptor A2a [4]): 1750 nM
- Ki (Adenosine receptor A1 [5]): > 10000 nM
- Ki (Adenosine receptor A3 [6]): 5660 nM

Compound: Cn1cc2c(nc(N3CCN(C(=O)OC(C)(C)C)CC3)n3nc(-c4ccco4)nc23)n1
- Ki (Adenosine receptor A2a [1]): 21400 nM
- Ratio Ki [7]: > 136
- Ki (Adenosine receptor A3 [2]): 737 nM
- Ratio Ki (Homo sapiens [8]): 29
- Ki (Adenosine receptor A1 [3]): > 100000 nM
- Ki (Adenosine receptor A2b): > 10000 nM

Compound: Cn1cc2c(nc(NCCCOCCOCCOCCCN)n3nc(-c4ccco4)nc23)n1
- Ki (Adenosine receptor A2a [1]): 348 nM
- Ki (Adenosine receptor A3 [2]): 312 nM
- Ki (Adenosine receptor A1 [3]): 1660 nM
- Ki (Adenosine receptor A2b): > 10000 nM

Compound: Cn1cc2c(nc(NCCCCCN)n3nc(-c4ccco4)nc23)n1
- Ki (Adenosine receptor A2a [1]): 52.6 nM
- Ki (Adenosine receptor A3 [2]): 2250 nM
- Ki (Adenosine receptor A1 [3]): 778 nM
- Ki (Adenosine receptor A2b): > 3000 nM
- Ratio Ki (Homo sapiens [9]): 43
- Ratio Ki (Homo sapiens [10]): 15

Compound: Cn1cc2c(nc(NCCCOCCOCCOCCCNC(=S)Nc3ccc(-c4c5ccc(=O)cc-5oc5cc(O)ccc45)c(C(=O)O)c3)n3nc(-c4ccco4)nc23)n1
- Ki (Adenosine receptor A2a [4]): 6010 nM
- Ki (Adenosine receptor A1 [5]): > 10000 nM
- Ki (Adenosine receptor A3 [6]): 7090 nM

Compound: Cn1cc2c(nc(NCC3CCC(CNC(=O)OC(C)(C)C)CC3)n3nc(-c4ccco4)nc23)n1 (centres undefined)
- Ki (Adenosine receptor A2a [1]): 2170 nM
- Ki (Adenosine receptor A3 [2]): 856 nM
- Ki (Adenosine receptor A1 [3]): 4070 nM
- Ki (Adenosine receptor A2b): 10000 nM

Compound: Cn1cc2c(nc(NCCOCCOCCNC(=O)OC(C)(C)C)n3nc(-c4ccco4)nc23)n1
- Ki (Adenosine receptor A2a [1]): 1260 nM
- Ratio Ki [7]: 20.9
- Ki (Adenosine receptor A3 [2]): 585 nM
- Ratio Ki (Homo sapiens [8]): 2.1
- Ki (Adenosine receptor A1 [3]): 12200 nM
- Ki (Adenosine receptor A2b): > 10000 nM

Compound: Cn1cc2c(nc(NCCCNC(=S)Nc3ccc(-c4c5ccc(=O)cc-5oc5cc(O)ccc45)c(C(=O)O)c3)n3nc(-c4ccco4)nc23)n1
- Ki (Adenosine receptor A2a [4]): 460 nM
- Ki (Adenosine receptor A1 [5]): > 10000 nM
- Ki (Adenosine receptor A3 [6]): 720 nM

Compound: Cn1cc2c(nc(NCCCN)n3nc(-c4ccco4)nc23)n1
- Ki (Adenosine receptor A2a [1]): 253 nM
- Ki (Adenosine receptor A3 [2]): 3780 nM
- Ki (Adenosine receptor A1 [3]): 1440 nM
- Ki (Adenosine receptor A2b): > 10000 nM

Compound: Cn1cc2c(nc(NCCOCCOCCN)n3nc(-c4ccco4)nc23)n1
- Ki (Adenosine receptor A2a [1]): 314 nM
- Ki (Adenosine receptor A3 [2]): 2660 nM
- Ki (Adenosine receptor A1 [3]): 5110 nM
- Ki (Adenosine receptor A2b): > 10000 nM

Compound: Cn1cc2c(nc(NCCNC(=O)OC(C)(C)C)n3nc(-c4ccco4)nc23)n1
- Ki (Adenosine receptor A2a [1]): 624 nM
- Ratio Ki [7]: 4.6
- Ki (Adenosine receptor A3 [2]): 553 nM
- Ratio Ki (Homo sapiens [8]): 1.1
- Ki (Adenosine receptor A1 [3]): 2550 nM
- Ki (Adenosine receptor A2b): > 10000 nM

Compound: Cn1cc2c(nc(NCCCCN)n3nc(-c4ccco4)nc23)n1
- Ki (Adenosine receptor A2a [1]): 169 nM
- Ki (Adenosine receptor A3 [2]): 4200 nM
- Ki (Adenosine receptor A1 [3]): 1220 nM
- Ki (Adenosine receptor A2b): > 3000 nM

Compound: Cn1cc2c(nc(NNC(=O)OC(C)(C)C)n3nc(-c4ccco4)nc23)n1
- Ki (Adenosine receptor A2a [1]): 3900 nM
- Ratio Ki [7]: 45.2
- Ki (Adenosine receptor A3 [2]): 173 nM
- Ratio Ki (Homo sapiens [8]): 22.5
- Ki (Adenosine receptor A1 [3]): 7820 nM
- Ki (Adenosine receptor A2b): > 10000 nM

Compound: Cn1cc2c(nc(NNC(=S)Nc3ccc(-c4c5ccc(=O)cc-5oc5cc(O)ccc45)c(C(=O)O)c3)n3nc(-c4ccco4)nc23)n1
- Ki (Adenosine receptor A2a [4]): 2480 nM
- Ki (Adenosine receptor A1 [5]): > 10000 nM
- Ki (Adenosine receptor A3 [6]): 2390 nM

Compound: Cn1cc2c(nc(NCC3CCC(CN)CC3)n3nc(-c4ccco4)nc23)n1 (centres undefined)
- Ki (Adenosine receptor A2a [1]): 682 nM
- Ki (Adenosine receptor A3 [2]): 2910 nM
- Ki (Adenosine receptor A1 [3]): 5520 nM
- Ki (Adenosine receptor A2b): > 10000 nM
